Assay results pooled from the literature.
Each line is one published result; the experiments were not run side by side.
Organism: Hepatitis C virus
Observed: viral replication
Action: inhibitor
Setting: replicon

The EC50 of `CCN1CCN(C2c3ccccc3-c3ccc(Br)cc32)CC1` (centres unmarked) is reported as over 1000 nM (Huh-7.5.1; GETYPE2A; 48 h).
`COC(=O)N[C@H](C(=O)N1CCC[C@H]1c1ncc(-c2ccc(-c3ccc(-c4cnc([C@@H]5CCCN5C(=O)[C@@H](NC(=O)OC)C(C)C)[nH]4)cc3)cc2)[nH]1)C(C)C` gave an EC50 of 0.009 nM (GETYPE1B).
The EC50 of `O=C1O[C@H]2[C@@H]3OC(=O)c4cc(O)c(O)c(O)c4-c4c(O)c(O)c5oc(=O)c6c(c(O)c(O)c7oc(=O)c4c5c76)-c4c(cc(O)c(O)c4O)C(=O)OC[C@H]3OC(O)[C@@H]2OC(=O)c2cc(O)c(O)c(O)c2-c2c1cc(O)c(O)c2O` (mixture of isomers) is reported as about 100000 nM (Huh-7; GETYPE2A; 48 h).
For `CN1CCN([C@@H](c2ccccc2)c2ccc(Cl)cc2)CC1`, the EC50 was 24 nM (Huh-7.5.1; GETYPE2A; 48 h).
`C=C1/C(=C\C=C2/CCC[C@]3(C)[C@@H]([C@H](C)CCCC(C)(C)O)CC[C@@H]23)C[C@@H](O)C[C@@H]1O` gave an EC50 of 1100 nM (luciferase; BM4-5; GETYPE1B; 5 days).
`COc1nc(N)nc2c1ncn2[C@@H]1O[C@H](COP(=O)(N[C@@H](C)C(=O)OCC(C)(C)C)Oc2cccc3ccccc23)[C@@H](O)[C@@]1(C)O` (some centres unmarked) has an EC50 of 7.3 nM (GETYPE2A; 96 h).
For `O=C1N[C@H]2[C@H](CS[C@H]2CCCCC(=O)N2CCC[C@@H]2C(=O)Nc2ccc(/C=C/c3ccc(NC(=O)[C@H]4CCCN4C(=O)Cc4ccccc4)cc3)cc2)N1`, the EC50 was over 10000 nM (GETYPE1B).
`C=C1CC[C@H](O)C/C1=C/C=C1\CCC[C@]2(C)[C@@H]([C@H](C)/C=C/[C@H](C)C(C)C)CC[C@@H]12` has an EC50 of 14200 nM (luciferase; BM4-5; GETYPE1B; 5 days).
